Results: ChEMBL document CHEMBL4038284, “Synthesis of novel quinoline-based 4,5-dihydro-1H-pyrazoles as potential anticancer, antifungal, antibacterial and antiprotozoal agents” (Eur J Med Chem, 2017)
In brackets after ≈: the same amount, converted by molar mass. Activity calls are given as the source filed them. No cut-off for these calls is given here.

How the values were obtained:
A498 = assay: Growth inhibition of human A498 cells at 10 uM incubated for 48 hrs by sulforhodamine B assay; type: functional, cell-based
How it was run: (§1)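 NCI 60-cell-line screen at a single 10 µM dose. Cells in RPMI-1640 with 5% FBS and 2 mM L-glutamine, pre-incubated 24 h, then treated for 48 h at 37 °C. TCA fixation, sulforhodamine B staining, absorbance at 515 nm. Percentage growth calculated against time-zero and untreated controls.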

Staphylococcus aureus [1] = assay: Antibacterial activity against vancomycin-intermediate Staphylococcus aureus after 24 hrs by resazurin dye based microdilution assay; type: functional
How it was run: (§2)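 MIC taken as the lowest concentration giving visible inhibition and/or by resazurin (1 mg/mL). Gentamicin was the control. Run in duplicate, repeated at least three times.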

M14 = assay: Growth inhibition of human M14 cells at 10 uM incubated for 48 hrs by sulforhodamine B assay; type: functional, cell-based
How it was run: (§3)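 NCI 60-line panel, single 10 μM dose. Cells were grown in RPMI-1640 with 5% FBS and 2 mM L-glutamine and pre-incubated 24 h before compound addition (DMSO stock). Exposure was 48 h at 37 °C, 5% CO2. Cells were fixed with cold TCA (10% final), stained with 0.4% SRB, bound dye dissolved in 10 mM Tris base, A515 read. Growth was taken relative to time-zero and untreated control plates.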

Cryptococcus neoformans [2] = assay: Antifungal activity against Cryptococcus neoformans ATCC 32264 incubated for 48 hrs under dark condition by broth microdilution method; type: functional; conditions: ATCC 32264, 48 h
How it was run: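 CLSI M27-A3 broth microdilution in RPMI-1640, DMSO ≤1%, compounds at 250-0.98 µg/mL final. Inoculum 1-5 × 10^3 CFU/mL. Incubated 48 h at 30 °C in a moist dark chamber, read at OD405. MIC80 and MIC50 taken from % inhibition dose-response curves (mean ± SEM, triplicate). Amphotericin B was the positive control.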

Klebsiella pneumoniae = assay: Antibacterial activity against carbapenemase positive Klebsiella pneumoniae BAA 1705 after 24 hrs by resazurin dye based microdilution assay; type: functional; conditions: BAA 1705, 24 h; how it was run: as §2
TK-10 = assay: Growth inhibition of human TK10 cells at 10 uM incubated for 48 hrs by sulforhodamine B assay; type: functional, cell-based
How it was run: (§4)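 NCI-60 single-dose screen at 10 µM for 48 h. Cells were grown in RPMI-1640 with 5% FBS and 2 mM L-glutamine and preincubated 24 h before compound. Time-zero plates were TCA-fixed at compound addition. After exposure, cells were TCA-fixed, stained with SRB and read at 515 nm. Percentage growth was calculated against time-zero and untreated-control absorbances.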

Neisseria gonorrhoeae = assay: Antibacterial activity against beta lactamase positive Neisseria gonorrhoeae ATCC 31426 by oxidase test; type: functional
How it was run: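 Agar dilution MIC on GC agar with 1% isovitalex containing increasing compound concentrations. Plates inoculated with about 1×10^4 CFU (5 µL). MIC is the lowest concentration that inhibited growth, with growth confirmed by oxidase test. Run in duplicate, repeated at least three times.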

Cryptococcus neoformans [3] = assay: Growth inhibition of Cryptococcus neoformans ATCC 32264 at 62.5 ug/ml incubated for 48 hrs under dark condition by broth microdilution method relative to control; type: functional; conditions: ATCC 32264, 48 h, read-out: GI
How it was run: (§5)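 CLSI M27-A3 broth microdilution in RPMI-1640, DMSO ≤1%. Inoculum 1-5 × 10^3 CFU/mL. Incubated 48 h at 30 °C, dark. % inhibition = 100 − (OD405 test − sterility control)/(OD405 growth control − sterility control), with growth and sterility control wells. Triplicate.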

Candida albicans = assay: Growth inhibition of Candida albicans ATCC 10231 at 7.8 ug/ml incubated for 48 hrs under dark condition by broth microdilution method relative to control; type: functional; conditions: ATCC 10231, 48 h, read-out: GI; how it was run: as §5
DU-145 = assay: Growth inhibition of human DU145 cells at 10 uM incubated for 48 hrs by sulforhodamine B assay; type: functional, cell-based; how it was run: as §1
MDA-MB-435 = assay: Growth inhibition of human MDA-MB-435 cells at 10 uM incubated for 48 hrs by sulforhodamine B assay; type: functional, cell-based; how it was run: as §3
SR = assay: Growth inhibition of human SR cells at 10 uM incubated for 48 hrs by sulforhodamine B assay; type: functional, cell-based; how it was run: as §4
Cryptococcus neoformans [4] = assay: Growth inhibition of Cryptococcus neoformans ATCC 32264 at 250 ug/ml incubated for 48 hrs under dark condition by broth microdilution method relative to control; type: functional; conditions: ATCC 32264, 48 h, read-out: GI; how it was run: as §5
Malme-3M = assay: Growth inhibition of human MALME-3M cells at 10 uM incubated for 48 hrs by sulforhodamine B assay; type: functional, cell-based; how it was run: as §3
OVCAR-4 = assay: Growth inhibition of human OVCAR4 cells at 10 uM incubated for 48 hrs by sulforhodamine B assay; type: functional, cell-based; how it was run: as §3
Cryptococcus neoformans [5] = assay: Growth inhibition of Cryptococcus neoformans ATCC 32264 at 125 ug/ml incubated for 48 hrs under dark condition by broth microdilution method relative to control; type: functional; conditions: ATCC 32264, 48 h, read-out: GI; how it was run: as §5
KM12 = assay: Growth inhibition of human KM12 cells at 10 uM incubated for 48 hrs by sulforhodamine B assay; type: functional, cell-based; how it was run: as §3
UACC-62 = assay: Growth inhibition of human UACC62 cells at 10 uM incubated for 48 hrs by sulforhodamine B assay; type: functional, cell-based; how it was run: as §4
Plasmodium falciparum = assay: Antiplasmodial activity against chloroquine-sensitive Plasmodium falciparum 3D7 assessed as reduction in parasitic LDH activity after 48 hrs by Malstat reagent based […] method; type: functional; conditions: 3D7, 48 h
How it was run: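 Unsynchronized P. falciparum 3D7 at 0.5% parasitemia and 1% hematocrit in RPMI with 3% Albumax II. Exposed to 100, 25, 6.25 and 1.56 µg/mL for 48 h at 37 °C under 90% N2/5% CO2/5% O2. After three freeze-thaw cycles, LDH measured with Malstat and NBT/PES, 1 h in the dark, read at 650 nm. IC50 by Probit; triplicate, ≥2 experiments.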

Staphylococcus aureus [6] = assay: Antibacterial activity against methicillin-resistant Staphylococcus aureus ATCC 43300 after 24 hrs by resazurin dye based microdilution assay; type: functional; conditions: ATCC 43300, 24 h
How it was run: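 Broth microdilution in Mueller Hinton broth, inoculum 5 × 10^5 – 8 × 10^5. Compound stocks diluted in MHB with 5% DMSO and 0.1% Tween 80. Incubation 24 h at 35-37 °C. MIC is the lowest concentration with visible growth inhibition and/or by resazurin (1 mg/mL) read-out. Gentamicin as control. Run in duplicate, replicated at least three times.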

SF-539 = assay: Growth inhibition of human SF539 cells at 10 uM incubated for 48 hrs by sulforhodamine B assay; type: functional, cell-based; how it was run: as §3
Pseudomonas aeruginosa = assay: Antibacterial activity against Pseudomonas aeruginosa ATCC 27853 after 24 hrs by resazurin dye based microdilution assay; type: functional; conditions: ATCC 27853, 24 h; how it was run: as §2
Cryptococcus neoformans [7] = assay: Growth inhibition of Cryptococcus neoformans ATCC 32264 at 3.4 ug/ml incubated for 48 hrs under dark condition by broth microdilution method relative to control; type: functional; conditions: ATCC 32264, 48 h, read-out: GI
Cryptococcus neoformans [8] = assay: Growth inhibition of Cryptococcus neoformans ATCC 32264 at 31.25 ug/ml incubated for 48 hrs under dark condition by broth microdilution method relative to control; type: functional; conditions: ATCC 32264, 48 h, read-out: GI; how it was run: as §5
MDA-MB-231 = assay: Growth inhibition of human MDA-MB-231 cells at 10 uM incubated for 48 hrs by sulforhodamine B assay; type: functional, cell-based; how it was run: as §3

| Structure (SMILES) | growth inhibition (GI) (A498) | MIC (Staphylococcus aureus [1]) [µg/mL] | growth inhibition (GI) (M14) | MIC50 (Cryptococcus neoformans [2]) [µg/mL] | MIC80 (Cryptococcus neoformans [2]) [µg/mL] | MIC (Klebsiella pneumoniae) [µg/mL] | growth inhibition (GI) (TK-10) | MIC (Neisseria gonorrhoeae) [µg/mL] | inhibition of growth at 62.5 µg/mL (Cryptococcus neoformans [3]) [%] | inhibition of growth at 7.8 µg/mL (Candida albicans) [%] | growth inhibition (GI) (DU-145) | growth inhibition (GI) (MDA-MB-435) | growth inhibition (GI) (SR) | inhibition of growth at 250 µg/mL (Cryptococcus neoformans [4]) [%] | inhibition of growth at 125 µg/mL (Cryptococcus neoformans [5]) [%] | EC50 (Plasmodium falciparum) [µg/mL] | MIC (Staphylococcus aureus [6]) [µg/mL] | MIC (Pseudomonas aeruginosa) [µg/mL] | inhibition of growth at 3.4 µg/mL (Cryptococcus neoformans [7]) [%] | inhibition of growth at 31.25 µg/mL (Cryptococcus neoformans [8]) [%] | also measured |
| --- | --- | --- | --- | --- | --- | --- | --- | --- | --- | --- | --- | --- | --- | --- | --- | --- | --- | --- | --- | --- | --- |
| Clc1ccc(C2=NN(c3ccccc3)C(c3cccc(Nc4ccnc5cc(Cl)ccc45)c3)C2)cc1 (stereo not drawn) | inactive | > 1000 | inactive | ≥ 250 | ≥ 250 | > 1000 | inactive | > 1000 | 0 | 3.8 | inactive | inactive | inactive | 19.8 | 14.6 | 11.7 (≈ 23 µM) | > 1000 | > 1000 | 0 | 0 | growth inhibition (GI) (Malme-3M): inactive; growth inhibition (GI) (OVCAR-4): inactive; growth inhibition (GI) (KM12): inactive; growth inhibition (GI) (UACC-62): inactive; growth inhibition (GI) (SF-539): inactive; growth inhibition (GI) (MDA-MB-231): inactive |
| COc1ccc(C(=O)/C=C/c2cccc(Nc3ccnc4cc(Cl)ccc34)c2)cc1 | Active | > 1000 | Active | ≥ 250 | ≥ 250 | > 1000 | Active | > 1000 | 13.9 | 12.5 | Active | Active | Active | 46.1 | 34.4 | 10.5 (≈ 25.4 µM) | > 1000 | > 1000 | 0 | 7.31 | growth inhibition (GI) (Malme-3M): Active; growth inhibition (GI) (OVCAR-4): Active; growth inhibition (GI) (KM12): Active; growth inhibition (GI) (UACC-62): Active; growth inhibition (GI) (SF-539): Active; growth inhibition (GI) (MDA-MB-231): Active |
| COc1cc(C2=NN(c3ccc(Cl)cc3)C(c3cccc(Nc4ccnc5cc(Cl)ccc45)c3)C2)cc(OC)c1OC (stereo not drawn) | inactive | > 1000 | inactive | ≥ 250 | ≥ 250 | > 1000 | inactive | > 1000 | 17.1 | 4.21 | inactive | inactive | inactive | 21.7 | 17.1 | 44.6 (≈ 74.3 µM) | > 1000 | > 1000 | 8.08 | 12.5 | growth inhibition (GI) (Malme-3M): inactive; growth inhibition (GI) (OVCAR-4): inactive; growth inhibition (GI) (KM12): inactive; growth inhibition (GI) (UACC-62): inactive; growth inhibition (GI) (SF-539): inactive; growth inhibition (GI) (MDA-MB-231): inactive |
| O=Cc1cccc(Nc2ccnc3cc(Cl)ccc23)c1 |  | 125 (≈ 442 µM) |  | 250 (≈ 884 µM) | 250 (≈ 884 µM) | 250 (≈ 884 µM) |  | 500 (≈ 1770 µM) | 19.6 | 1.48 |  |  |  | 100 | 38.5 | 14.2 (≈ 50.1 µM) | 500 (≈ 1770 µM) | > 1000 | 5.03 | 14.3 |  |
| COc1ccc(C2=NN(c3ccccc3)C(c3cccc(Nc4ccnc5cc(Cl)ccc45)c3)C2)cc1 (stereo not drawn) | inactive | > 1000 | inactive | ≥ 250 | ≥ 250 | > 1000 | inactive | > 1000 | 10.6 | 7.57 | inactive | inactive | inactive | 32.2 | 16.9 | 13.7 (≈ 27 µM) | > 1000 | > 1000 | 2.74 | 7.77 | growth inhibition (GI) (Malme-3M): inactive; growth inhibition (GI) (OVCAR-4): inactive; growth inhibition (GI) (KM12): inactive; growth inhibition (GI) (UACC-62): inactive; growth inhibition (GI) (SF-539): inactive; growth inhibition (GI) (MDA-MB-231): inactive |
